From ChEMBL document CHEMBL1177816, “Epsilon substituted lysinol derivatives as HIV-1 protease inhibitors” (Bioorg Med Chem Lett, 2010) come the findings set out here.

Usually IC50 stands for the concentration that gives 50% inhibition. Read a high IC50 as weaker potency. For orientation: AUC means concentration integrated over time. Low readings indicate less exposure, high ones more exposure. What is called half-life is the time in which the quantity being followed falls by half.

Data set [1] relates to Human immunodeficiency virus 1. Briefly: Antiviral activity against HIV1 3B infected in human MT4 cells assessed as inhibition of viral spread after 3 days by p24 antigen ELISA in presence of 10% fetal bovine serum. It counts as functional. The essentials:
(§1)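 MT-4 cells kept in RPMI 1640 with 10% heat-inactivated FBS were infected en masse with HIV-1 IIIb at multiplicity 0.01 for 24 h, then washed and plated. Serial twofold inhibitor dilutions were added and cultures ran 3 more days. Spread was read by p24 core antigen ELISA. Line 2 used 10% FBS; line 3 used cells resuspended in 50% normal human serum, giving a serum-adjusted IC95.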
In general terms: ELISA stands for enzyme-linked immunosorbent assay.

A further data set deals with Protease (Human immunodeficiency virus 1, UniProt Q9YQ12). Briefly: Inhibition of HIV1 protease.
Chain of Protease (Q9YQ12 whole entry): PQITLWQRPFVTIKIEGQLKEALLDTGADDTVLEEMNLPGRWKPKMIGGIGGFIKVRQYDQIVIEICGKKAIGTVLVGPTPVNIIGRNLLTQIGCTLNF
Data set [2] concerns Human immunodeficiency virus 1. Briefly: Antiviral activity against HIV1 3B infected in human MT4 cells assessed as inhibition of viral spread after 3 days by p24 antigen ELISA in presence of 50% normal human serum. It counts as functional. The method in brief: as §1
A short description of data set [3]: AUC in Beagle dog at 4 mg/kg, po. It counts as ADME, organism-based, Canis lupus familiaris. The following applies: plasma. Set-up: dose 4 mg/kg, route oral. The method in brief: (§2)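 Beagle dogs received 4 mg/kg orally in PEG 400. Plasma drug levels (nM) were measured over 24 h, including the 24 h trough, and oral half-life was calculated from the plasma concentration profile.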

A short description of data set [4]: Trough plasma concentration in Beagle dog at 4 mg/kg after 24 hrs. It counts as ADME, organism-based, Canis lupus familiaris. Set-up: dose 4 mg/kg. The essentials:
as §2

Data set [5] in a line: Half life in Beagle dog at 4 mg/kg, po. It counts as ADME, organism-based, Canis lupus familiaris. The arrangement: dose 4 mg/kg, route oral. To be noted: in vivo. The method in brief: as §2

Regarding `COC(=O)N[C@H](C(=O)NCCCC[C@@H](CO)N(CCC(C)C)S(=O)(=O)c1ccc(N)cc1)C(c1ccccc1)c1ccccc1`, in data set [1], the “Inhibition of viral spread” value is recorded as 12 nM. The compound further displayed a concentration for half-maximal inhibition (IC50) on Protease of 0.03 nM. Further, in data set [2], the Virucidal was 130 nM.

For `COC(=O)N[C@H](C(=O)N[C@@H](C)CCC[C@@H](CO)N(CCC(C)C)S(=O)(=O)c1ccc(N)cc1)C(c1ccccc1)c1ccccc1`, in data set [1], the “Inhibition of viral spread” value was determined as 6.6 nM. Also, the AUC in data set [3] was 320 nM·h. Besides, in data set [2], the Virucidal turned out to be 120 nM. Further, the concentration at 24 h in data set [4] was 2 nM.

Turning to `COC(=O)N[C@H](C(=O)N[C@H](C)CCC[C@@H](CO)N(CCC(C)C)S(=O)(=O)c1ccc(N)cc1)C(c1ccccc1)c1ccccc1`, in data set [1], the “Inhibition of viral spread” value was found to be 98 nM. On Protease, this compound returned an IC50 of 0.4 nM.

Regarding `CC[C@@H](CCC[C@@H](CO)N(CCC(C)C)S(=O)(=O)c1ccc(N)cc1)NC(=O)[C@@H](NC(=O)OC)C(c1ccccc1)c1ccccc1`, the “Inhibition of viral spread” value in data set [1] worked out at 10 nM. The same compound registered an AUC in data set [3] of 1050 nM·h. The IC50 on Protease amounted to 0.016 nM. The Virucidal in data set [2] was 74 nM. In data set [5], this compound had a half-life of 6 h. Further, the concentration at 24 h in data set [4] was 5.1 nM.

Turning to `CCC[C@@H](CCC[C@@H](CO)N(CCC(C)C)S(=O)(=O)c1ccc(N)cc1)NC(=O)[C@@H](NC(=O)OC)C(c1ccccc1)c1ccccc1`, in data set [1], the “Inhibition of viral spread” value amounted to 56 nM. Also, on Protease, the IC50 stood at 0.1 nM.

As for `COC(=O)N[C@H](C(=O)N[C@@H](CCC[C@@H](CO)N(CCC(C)C)S(=O)(=O)c1ccc(N)cc1)C(C)C)C(c1ccccc1)c1ccccc1`, the “Inhibition of viral spread” value in data set [1] is given as 37 nM. On Protease, this compound came in with an IC50 of 0.1 nM.

For `COC(=O)N[C@H](C(=O)N[C@H](CO)CCC[C@@H](CO)N(CCC(C)C)S(=O)(=O)c1ccc(N)cc1)C(c1ccccc1)c1ccccc1`, the “Inhibition of viral spread” value in data set [1] is reported as 230 nM. The compound also yielded an IC50 on Protease of 0.013 nM.

On to `COC(=O)N[C@H](C(=O)NCCCC[C@@H](CO)N(CC(C)C)S(=O)(=O)c1ccc(N)cc1)C(c1ccccc1)c1ccccc1` [PPL-100], for which, at Protease, the IC50 is 0.5 nM.
